This is a sample that favours compounds with a hit; in the whole collection about 3.1% have one here.
MEKK2 mut-MEK5: MEK5 binding signal on mutant MEKK2 PB1, primary screen, biochemical, multiplex bead flow cytometry, Alexa488-MEK5. Alexa488-MEK5 binding to MEKK2 mutant. percent response, % at 10 µM. hit rate 0.35% among 290,000; in the data active = percent response above about 24%, passing the limit was not always enough
Apaf1 inhib: inhibitors of human Apaf-1 apoptosome, primary screen, biochemical, DEVD-Rh110 fluorescence, uHTS | Apoptotic protease-activating factor 1 (Homo sapiens), O14727 | reconstituted apoptosome caspase-3 activity | inhibition, % at 20 µM | hit rate 0.71% among 330,000 | AID 489030, 2010; active = inhibition of at least 40% at 20 µM;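 note: plate controls were DMSO wells for no effect and DEVD-CHO caspase inhibitor wells for full effect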
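Assay system: Apoptosome proteins | Medium: pH 7.5 Hepes buffer with CHAPS, BSA, DTT | Also added: Cytochrome c and DEVD-Rh110 substrate | Times: 30 min plus 50 min, RT | Detection: Rhodamine 110 fluorescence at Ex 480/Em 540 nm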
MEKK3 PB1 HTS: modulators of MEKK3-MEK5 PB1 binding, primary screen, biochemical, wildtype MEKK3, multiplex bead flow cytometry, Alexa488-MEK5; Mitogen-activated protein kinase kinase kinase 3 (Homo sapiens), Q99759; bead-based flow cytometry, Alexa488-MEK5 binding to MEKK3; actives lie on both sides; 0 = blocked by unlabeled MEK5, 100 = vehicle; binding response (% of control), % at 10 µM; hit rate 1.4% among 290,000; AID 1529, 2009;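 active = binding response more than 3 SD above or below the average of its plate-row segment, actives on both sides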;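 note: Alexa488 bead fluorescence after subtracting the streptavidin-only scavenger bead signal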
Target sequence (Q99759 whole entry, looked up): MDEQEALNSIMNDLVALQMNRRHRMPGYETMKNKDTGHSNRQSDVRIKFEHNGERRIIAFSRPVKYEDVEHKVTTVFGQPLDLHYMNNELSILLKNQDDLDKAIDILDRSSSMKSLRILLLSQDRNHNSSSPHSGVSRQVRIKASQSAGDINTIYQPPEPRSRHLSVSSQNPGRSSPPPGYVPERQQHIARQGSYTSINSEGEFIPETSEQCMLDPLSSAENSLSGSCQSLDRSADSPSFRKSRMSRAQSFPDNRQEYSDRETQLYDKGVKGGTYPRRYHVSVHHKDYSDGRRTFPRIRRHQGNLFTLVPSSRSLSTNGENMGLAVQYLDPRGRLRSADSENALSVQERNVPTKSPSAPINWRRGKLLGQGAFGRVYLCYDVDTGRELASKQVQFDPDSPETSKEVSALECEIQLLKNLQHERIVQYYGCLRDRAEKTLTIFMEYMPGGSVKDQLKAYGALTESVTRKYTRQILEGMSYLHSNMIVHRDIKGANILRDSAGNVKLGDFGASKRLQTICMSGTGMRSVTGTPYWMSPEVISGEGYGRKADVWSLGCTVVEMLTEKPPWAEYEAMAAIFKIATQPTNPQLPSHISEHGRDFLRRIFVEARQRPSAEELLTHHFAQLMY
PREPL inh: PREPL enzyme inhibitors, primary screen, biochemical, fluorescence polarization; Prolyl endopeptidase-like (Homo sapiens), Q4J6C6; recombinant PREPL, fluorescence polarization activity-based probe; inhibition, % at 5.96 µM; hit rate 0.68% among 320,000; AID 2751, 2010; in the data active = inhibition above about 43%;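 note: 0% = enzyme with DMSO and 100% = wells lacking enzyme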
UBC13 inh: UBC13 polyubiquitin chain formation inhibitors, primary screen, biochemical, TR-FRET, uHTS; Ubiquitin-conjugating enzyme E2 N (Homo sapiens), P61088; inhibition, % at 20 µM; hit rate 0.47% among 330,000; AID 485273, 2010; in the data active = inhibition above about 45%, passing the limit was not always enough
MEKK2 WT-MEK5: modulators of MEK5 binding to wildtype MEKK2, primary screen, biochemical, multiplex bead flow cytometry, Alexa488-MEK5. Mitogen-activated protein kinase kinase kinase 2 (Homo sapiens), Q9Y2U5. Alexa488-MEK5 binding to MEKK2 WT; actives lie on both sides. binding response (% of control), % at 10 µM. hit rate 1.1% among 290,000. AID 1531, 2009; in the data active = binding response below about 67% or above about 130%
MEKK2wt confirm: modulators of MEK5 binding to wildtype MEKK2, confirmation, biochemical, single concentration, multiplex bead flow cytometry; shares compounds with MEKK3 PB1 HTS; Alexa488-MEK5 binding to MEKK2 WT; actives lie on both sides; binding response (% of control), % at 10 µM; hit rate 2.4% among 5,900; in the data active = binding response below about 16% or above about 210%; inactive = in between
MEKK2mut confirm: mutant MEKK2 PB1-MEK5 binding signal retest – biochemical, single concentration, multiplex bead flow cytometry, confirmation. Alexa488-MEK5 binding to MEKK2 mutant. shares compounds with MEKK3 PB1 HTS. hit rate 2% among 5,900. percent response, % at 10 µM; in the data active = percent response mostly above about 71%, no sharp cut-off; inactive = mostly below about 38%;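 note: higher means compound restores mutant binding toward wildtype level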
MEKK3-MEK5 inh: MEKK3 wild-type PB1 binding to MEK5, inhibitors, confirmation, biochemical, bead multiplex flow cytometry, single concentration, wildtype | shares compounds with MEKK3 PB1 HTS | Alexa488-MEK5 binding to MEKK3; hits give low values | binding response (% of control), % at 10 µM | hit rate 1.8% among 5,900 | AID 1894, 2009;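 active = binding response below 72% of control, or above a set upper limit, though filed actives all read lower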;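 note: 100% = DMSO only wells and 0% = binding blocked by excess unlabeled MEK5; lower values mean stronger disruption of MEK5 binding to MEKK3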
* marks the source's active call; other numbers are inactive results; [ ] = another dose, or the depositor's remark.

For COc1cccc(Nc2ncccc2C(=O)Nc2ccccc2)c1 the results were MEKK2 mut-MEK5 6, Apaf1 inhib 13, MEKK3 PB1 HTS 129*, PREPL inh 30, UBC13 inh -7, MEKK2 WT-MEK5 127, MEKK2wt confirm 105, MEKK2mut confirm 6 and MEKK3-MEK5 inh 102.
`Cc1ccccc1N=Cc1cc2c(cc1[N+](=O)[O-])OCO2` gave MEKK2 mut-MEK5 -2, Apaf1 inhib 8, MEKK3 PB1 HTS 97, PREPL inh 8, UBC13 inh -15 and MEKK2 WT-MEK5 94.
For O=C(CSc1nnc(-c2cccnc2)s1)Nc1cccc(C(=O)O)c1 the results were MEKK2 mut-MEK5 0, Apaf1 inhib 6, MEKK3 PB1 HTS 158*, PREPL inh -3, UBC13 inh 10, MEKK2 WT-MEK5 111, MEKK2wt confirm 98, MEKK2mut confirm -4 and MEKK3-MEK5 inh 98.
For O=C(NNC(=O)c1ccccc1F)c1cccc(S(=O)(=O)N2CCc3ccccc32)c1 the results were Apaf1 inhib 0, PREPL inh 5 and UBC13 inh -1.
CCC(O)(CC)C(=O)N/N=C/c1cc(Br)cc(Br)c1O was read as MEKK2 mut-MEK5 23, Apaf1 inhib -14, MEKK3 PB1 HTS 134*, PREPL inh -5, UBC13 inh 3, MEKK2 WT-MEK5 127, MEKK2wt confirm 104, MEKK2mut confirm 3 and MEKK3-MEK5 inh 103.
COc1ccccc1C(=O)C1CCCN(C(=O)c2cccnc2SC)C1 (centres undefined) was read as MEKK2 mut-MEK5 541*, Apaf1 inhib -18, MEKK3 PB1 HTS 128*, PREPL inh 1, UBC13 inh 12, MEKK2 WT-MEK5 632*, MEKK2wt confirm 100, MEKK2mut confirm -1 and MEKK3-MEK5 inh 99.
`COCCNc1oc(/C=C/c2ccccc2)nc1C#N` gave MEKK2 mut-MEK5 -4, Apaf1 inhib 3, MEKK3 PB1 HTS 104, PREPL inh 10, UBC13 inh 12 and MEKK2 WT-MEK5 104.
`O=S(=O)(c1ccc(F)c(F)c1F)N1CCN(C(=S)NC2CC3CCC2C3)CC1` (centres undefined) gave MEKK2 mut-MEK5 -14, Apaf1 inhib -6, MEKK3 PB1 HTS 64*[inhibitor], PREPL inh -2, UBC13 inh -2, MEKK2 WT-MEK5 72, MEKK2wt confirm 99, MEKK2mut confirm 1 and MEKK3-MEK5 inh 95.
`Nc1ccc(N=Nc2ccccc2)c2ccccc12` gave MEKK2 mut-MEK5 12, Apaf1 inhib 19, MEKK3 PB1 HTS 111, PREPL inh 20, UBC13 inh -139 and MEKK2 WT-MEK5 106.
For COc1cc(OC)c2c(-c3ccccc3)cc(=O)oc2c1C(CCN1CCN(c2ccccc2)CC1)c1ccc(N(C)C)cc1 (centres undefined) the results were MEKK2 mut-MEK5 6, Apaf1 inhib 20, MEKK3 PB1 HTS 99, PREPL inh 15, UBC13 inh -5 and MEKK2 WT-MEK5 113.
`Cc1cccc(OCc2nnc(-c3ccc(F)cc3)o2)c1` gave Apaf1 inhib 5, PREPL inh 6 and UBC13 inh 1.
